# Bioassay records deposited in PubChem BioAssay by several laboratories.
# PTPN22 act: LYP (human) phosphatase activation; activation, % at 2 µM; recombinant LYP, DiFMUP fluorescence; 0 = plate median, 100 = signal doubled; 0.11% of 96,000 active; AID 697;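 active = activation at 2 µM above a set limit, the mean plus 5 SD, cut at about 37% in these data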
# Target sequence (Q9Y2R2 whole entry, looked up): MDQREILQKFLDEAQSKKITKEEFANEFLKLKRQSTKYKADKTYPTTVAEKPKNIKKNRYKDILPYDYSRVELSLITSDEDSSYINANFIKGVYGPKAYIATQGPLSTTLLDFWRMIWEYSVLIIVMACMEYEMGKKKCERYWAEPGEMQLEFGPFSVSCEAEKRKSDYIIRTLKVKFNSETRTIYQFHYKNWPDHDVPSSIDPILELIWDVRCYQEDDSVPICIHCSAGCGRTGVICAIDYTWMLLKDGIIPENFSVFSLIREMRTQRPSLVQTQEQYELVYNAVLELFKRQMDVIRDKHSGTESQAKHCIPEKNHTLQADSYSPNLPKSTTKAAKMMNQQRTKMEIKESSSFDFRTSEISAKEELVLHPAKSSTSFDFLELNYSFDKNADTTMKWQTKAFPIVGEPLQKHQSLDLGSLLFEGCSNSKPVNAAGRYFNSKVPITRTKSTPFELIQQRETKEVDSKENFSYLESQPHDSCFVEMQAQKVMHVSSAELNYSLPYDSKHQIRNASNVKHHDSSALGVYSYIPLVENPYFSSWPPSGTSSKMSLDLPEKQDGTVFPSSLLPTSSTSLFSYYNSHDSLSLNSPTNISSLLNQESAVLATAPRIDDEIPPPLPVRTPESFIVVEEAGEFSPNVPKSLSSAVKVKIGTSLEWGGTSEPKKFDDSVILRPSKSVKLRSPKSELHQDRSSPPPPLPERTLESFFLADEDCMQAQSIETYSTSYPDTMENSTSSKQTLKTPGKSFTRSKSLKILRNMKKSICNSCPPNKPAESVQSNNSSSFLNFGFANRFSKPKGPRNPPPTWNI
# HIV Rev-RRE inh: disrupts HIV-1 Rev binding to RRE RNA; P05866; Rev peptide-RRE RNA binding, FRET; inhibition, % at 8 µM; 0.79% of 97,000 active; AID 704;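 active = inhibition above the screen-wide mean plus 3 SD, cut at about 35% in these data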;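 also: 0% = median DMSO wells and 100% = median Neomycin B control wells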
#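 Assay system: Labelled RRE RNA duplex and labelled Rev peptide | Times: 5 min preincubation and 15 min binding, 25 °C | Detection: FRET, ex 480 nm, em 540 and 671 nm | Evaluation: % inhibition of FRET ratio versus controls | Benchmarks: DMSO wells as 0% and neomycin B wells as 100% inhibition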
# LYP inh 2: inhibitors of human LYP (PTPN22) phosphatase. Q9Y2R2. recombinant LYP catalytic domain, DiFMUP fluorescence. AID 640. inhibition, % at 2 µM. 0.21% of 96,000 active;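 active = inhibition at 2 µM at or above a set limit, the screen mean plus 3 SD, cut at about 24% in these data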;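 also: 0% = DMSO with enzyme and 100% = enzyme fully blocked by orthovanadate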
# EphB4 antag: blocks human EphB4 binding to ephrin-B2. EphB4 LBD / TNYL-RAW-Alexa532 peptide, fluorescence polarization. inhibition, % at 7 µM. AID 720. 0.15% of 97,000 active. P54760;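 active = inhibition above the screen-wide mean inhibition plus 3 SD, cut at about 15% in these data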;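 also: 0% = DMSO wells and 100% = excess unlabeled TNYL-RAW peptide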
# Numbers without * were called inactive; / = not tested or not shown; [ ] = dose if it differs, or a comment. The list is not random: actives were taken first. Their share in the collection is about 1.3%.
SMILES,PTPN22 act,HIV Rev-RRE inh,LYP inh 2,EphB4 antag
CN1CCN(c2ccccc2NC(=O)C(Cc2ccccc2)n2cccc2)CC1 (centres undefined),23.6,-2.7,-26.6,-9.1
C=CCSc1ncc(C#N)c(N)n1,-0.2,7.5,6.2,4.1
CNc1ccc(Br)cc(C(=O)/C=C/c2cc(OC)ccc2OC)c1=O,-9.2,54.6*,7.6,-1.3
COc1ccc(N2CCN(Cc3cc(=O)oc4cc5c(cc34)CCCC5)CC2)cc1,6.8,4.1,-8.8,-1.8
O=C(NCCCc1ccccc1)C1CC(=O)N(c2ccc3c(c2)OCCO3)C1 (centres undefined),-4.1,3.4,0.9,-10.3
Cc1cccc2cc3c(N)c(C#N)sc3nc12,6.2,35.0,-8.4,-8.1
COc1ccc(C2C(C(C)=O)=C(C)N=c3s/c(=C/c4ccc5c(c4)OCO5)c(=O)n32)cc1 (centres undefined),-5.5,43.6*,8.9,-1.0
CCOC(=O)c1sc(N)c(C#N)c1COC(=O)CNC(=O)c1cc(OC)c(OC)c(OC)c1,-3.2,53.3*,1.6,-1.7
CCOc1ccc2[nH]c(=O)c(CN(Cc3ccco3)Cc3nnnn3Cc3ccccc3)cc2c1,12.4,5.7,-15.4,-6.4
CCn1c(C)c(C(C)=O)c(N2CCN(c3ccccc3)CC2)nc1=S,-2.3,42.3*,3.3,-3.1
Cc1c(C(=O)OC(C)CCN(C)C)oc2ccccc12 (centres undefined),1.7,141.3*[fluorescence artefact?],-4.4,-0.5
COC(=O)c1ccccc1NC(=O)C1CCCN(S(=O)(=O)c2ccc(OC)cc2)C1 (centres undefined),-0.2,9.1,-2.7,1.3
CCC(=O)c1ccc(OCC(O)CN(CCc2ccccc2)Cc2ccccc2)cc1 (centres undefined),0.0,2.9,2.1,-6.0
Cc1sc(NC(=O)c2sc3nc4c(C)cccc4cc3c2N)c(C#N)c1C,-54.2,101.5*[fluorescence artefact?],55.6*,-1.5
O=C(c1cccc(F)c1)N1CCN(c2cccc(Cl)c2)CC1,-1.5,141.2*[fluorescence artefact?],-1.0,1.1
Cn1cccc1/C=C1\CCC/C(=C\c2cccn2C)C1=O,9.2,136.4*[fluorescence artefact?],-8.9,4.5
O=C(CN1C(=O)C2CC=CCC2C1=O)OCCN1C(=O)c2ccccc2C1=O (centres undefined),0.8,11.8,-1.5,8.8
CCOc1ccc2cc(/C=C/C(=O)c3ccco3)c(Cl)nc2c1,3.2,52.7*,-3.3,1.5
O=C(OCC1OC(n2cnc3c(N(C(=O)c4ccccc4)C(=O)c4ccccc4)ncnc32)C(O)C1F)c1ccccc1 (centres undefined),-58.6,5.3,59.9*,2.6
COc1cc2cc(CN(Cc3nnnn3Cc3ccco3)C3CCCCC3)c(=O)[nH]c2cc1OC,-7.6,45.1*,7.3,3.0
OCc1nc2ccccc2n1CC(O)Cn1ccc2ccccc21 (centres undefined),-0.6,0.3,0.5,-6.2
O=C1c2ccccc2-c2onc3ccc(Oc4ccccc4)c1c23,-7.6,64.3*,9.1,1.3
Cc1nn(-c2ccccc2)c2sc(C(=O)OC3CCOC3=O)cc12 (centres undefined),1.6,10.2,-5.9,0.1
CCCc1[nH]nc2c1C(c1ccc(OC)c(Cn3nnc4ccccc43)c1)C(C#N)=C(N)O2 (centres undefined),3.6,13.5,-6.5,16.6*
Cc1cccc(CSc2nnc(-c3cccs3)n2Cc2ccco2)c1,-6.5,6.7,3.8,0.2
SMILES,PTPN22 act,HIV Rev-RRE inh,LYP inh 2,EphB4 antag
CCSc1nc2c(sc3ccccc32)c(=O)n1C(C)C,-0.8,7.4,-0.1,1.6
CCN(CC)C(=O)Cn1nc(-c2ccccc2O)nc1SCC(=O)Nc1ccc(OC)cc1,-5.6,7.1,4.9,-4.0
Clc1ccc(C2=CC(c3ccco3)n3ncnc3N2)cc1 (centres undefined),5.8,122.3*[fluorescence artefact?],-6.0,4.3
CC1(C)c2ssc(=S)c2-c2ccccc2N1C(=O)CSC1=NCCS1,-12.5,0.1,13.9,-3.8
CCOC(=O)N1CC=C2C(C#N)=C(N)C(C#N)(C#N)[C@H](c3cccs3)C2C1 (some centres undefined),3.0,21.4,3.2,-6.0
COc1ccc(N/C(=C(/C(Cl)=C(Cl)Cl)[N+](=O)[O-])n2nnc3ccccc32)cc1OC,5.1,38.3*,-4.6,2.0
Cc1ccc(NC(=O)CCN2C(=O)CSC2=O)c(C)c1,14.8,5.1,-13.0,1.0
CC(C)OP(=O)(OC(C)C)C1(O)C(=O)Nc2ccccc21 (centres undefined),4.9,9.0,-2.3,7.7
COc1ccccc1C(=O)N1CCC(C(=O)c2ccc(F)cc2)CC1,-7.9,2.2,8.4,-6.0
Cc1c(NC(=O)c2ccc(Br)o2)c(=O)n(-c2ccccc2)n1C,-0.9,0.4,-3.7,4.5
Cc1cc(=O)oc(C)c1C(=O)Nc1ccc2ncccc2c1,-4.6,125.5*[fluorescence artefact?],6.8,2.8
CCOC(=O)c1cn(-c2ccc(F)c(F)c2F)c2c(F)c(F)c(F)cc2c1=O,5.5,5.2,-2.4,1.3
Cc1ccc2nc(NC(=O)c3cccc(-c4cc5ccccc5oc4=O)c3)sc2c1,-22.4,3.1,26.3*,-8.1
Cn1c(Sc2ccc(Br)cc2)c(C=O)c2ccccc21,0.9,6.0,5.2,-1.2
CCCCC1OC23CCCCC2C(C#N)(C(=N)O3)C1(C#N)C#N (centres undefined),4.0,20.3,-0.1,-3.2
CCOc1ccc(C2C=C(c3ccc(C)cc3)Nc3ncnn32)cc1 (centres undefined),2.4,29.8,-4.9,-7.9
N#Cc1c(-c2ccccc2)cc(-c2ccco2)c(C#N)c1N,-6.1,36.8*,2.8,-6.2
COC(=O)[C@H](CC(C)C)NC(=O)N1CCN(c2cccc(C(F)(F)F)c2)CC1,-5.7,1.1,5.6,-0.6
CCOC(=O)Cc1csc(NC(=O)c2cccnc2)n1,1.1,5.8,-4.2,4.4
CC1Oc2ccccc2C=C1/C=C1/SC(N2CCOCC2)=NC1=O (centres undefined),6.9,36.9*,-1.2,2.2
CCn1c2ccccc2c2cc(N)ccc21,3.1,57.1*,-3.9,0.2
N#Cc1c(Sc2ncc(C(F)(F)F)cc2Cl)nsc1C/C=N\OCc1c(F)cccc1Cl,-3.1,61.3*,5.9,-4.8
COc1ccc(C2=CC(c3c(C)nn(-c4ccccc4)c3Cl)n3nnnc3N2)cc1OC (centres undefined),-11.5,50.9*,10.7,3.2
Cn1c(N2C(=O)CC(Cc3ccccc3)C2=O)nc2ccccc21 (centres undefined),4.2,0.2,-5.7,-5.2
COc1cc(N2CCCC2)c(OC)cc1/C=c1/sc2nc3ccccc3n2c1=O,-5.0,133.0*[fluorescence artefact?],2.8,-15.9
SMILES,PTPN22 act,HIV Rev-RRE inh,LYP inh 2,EphB4 antag
CO/N=C/c1cc([N+](=O)[O-])ccc1Sc1ccc(C)cc1,-2.0,14.7,-0.5,7.7
CN(C)c1ccc(/C=C/c2cc[n+]([O-])cc2)cc1,7.4,120.5*[fluorescence artefact?],-6.1,4.4
Clc1ccc(Oc2nnnn2-c2ccccc2)cc1,8.0,-0.4,-3.9,-3.9
Cc1ccc(S(=O)(=O)c2c(N)n(/N=C/c3ccco3)c3nc4ccccc4nc23)cc1,5.7,-2.8,-6.5,-9.8
O=C(Nc1ccccc1)c1nnn(Cc2ccccc2)c1NC(=O)C(F)(F)F,1.3,-1.6,0.4,4.2
O=c1[nH]c(=O)n(CCO)c2nnn(Cc3ccccc3)c12,16.2,3.7,-18.8,-2.2
COc1ccc2cc(CN(Cc3ccco3)C(c3nnnn3C3CCCCC3)C(C)C)c(=O)[nH]c2c1 (centres undefined),-23.2,7.5,26.3*,8.9
